According to publication PMC5609789 (Drug Design, Development and Therapy, 2017):

What was measured:
Assay type in all cases: cell-based
[1] = test system: MDA-MB-231 breast cancer cells; assay: MTT cell viability assay, MDA-MB-231; details: Homo sapiens; for IC20: MDA-MB-231, read-out: IC20 (20% inhibitory concentration) on MDA-MB-231 cell line
Procedure, shortened: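 MDA-MB-231 cells (ATCC) grown in RPMI 1640 with 10% FBS, penicillin/streptomycin, 37°C, 5% CO2. Seeded in triplicate at 1.0×10^4 cells/well, then after 24 h exposed to 5.0–50.0 μM test compound (10.0 mM DMSO stock) for 24 h. MTT (5.0 mg/mL) was added for 2 h at 37°C in the dark, formazan dissolved in DMSO, and absorbance read at 579 nm (reference 650 nm). Mean ± SEM, n=3.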

[2] = test system: PC-3 prostate cancer cells; assay: MTT cell viability assay, PC-3; details: Homo sapiens, 24 h, read-out: IC50, Prostate carcinoma (PC-3)
Procedure, shortened: (§1)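 Cells grown in RPMI 1640 with 10% FBS, penicillin and streptomycin at 37°C, 5% CO2. DMSO stocks were 10.0 mM. Seeded in triplicate at 1.0×10^4 cells/well; after 24 h, dosed 5.0–50.0 μM for 24 h. MTT (5.0 mg/mL) was added for 2 h at 37°C in the dark, formazan dissolved in DMSO, A579 read against 650 nm. IC50 reported as mean ± SEM, n=3. Not assigned if viability stayed above 50% at 50 μM.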

[3] = test system: MCF-7 breast cancer cells; assay: MTT cell viability assay, MCF-7; details: Homo sapiens, MCF7, 24 h, read-out: IC50, Breast adenocarcinoma (MCF-7)
Procedure, shortened: as §1

[4] = test system: EJ-28 urinary bladder cancer cells; assay: MTT cell viability assay, EJ-28; details: Homo sapiens, EJ-28, 24 h, read-out: IC50, Bladder carcinoma (EJ-28)
Procedure, shortened: as §1

HepG2 liver cancer cells = assay: MTT cell viability assay, HepG2; details: Homo sapiens, HepG2, 24 h, read-out: IC50, Hepatocyte carcinoma (HepG2)
Procedure, shortened: (§2)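 Cultured in DMEM with 10% FBS, penicillin/streptomycin, 37°C, 5% CO2. Cells plated in triplicate at 1.0×10^4/well. After 24 h, test compound was added at 5.0–50.0 μM (from 10.0 mM DMSO stocks) for 24 h. MTT reduction ran 2 h at 37°C in the dark, formazan was dissolved in DMSO, absorbance 579 nm (reference 650 nm). IC50 given as mean ± SEM (n=3), not assigned when viability remained >50% at 50 μM.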

[5] = test system: human mammary epithelial cells (HMECs); assay: MTT cell viability assay, HMEC normal control; details: 24 h, read-out: IC50, HMECs (normal cells)
Procedure, shortened: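 Normal human mammary epithelial cells kept in mammary epithelial growth medium at 37°C, 5% CO2. Test compound was applied for 24 h over 5.0–50.0 μM (10.0 mM DMSO stocks), and viability was measured by MTT: 2 h in the dark at 37°C, DMSO solubilisation, read at 579/650 nm. Mean ± SEM of n=3; no IC50 assigned if viability stayed above 50% at 50 μM.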

[6] = test system: HSC-4 oral squamous cancer cells; assay: MTT cell viability assay, HSC-4; details: Homo sapiens, HSC-4, 24 h, read-out: IC50, Oral squamous carcinoma (HSC-4)
Procedure, shortened: as §2

[7] = test system: RT-112 urinary bladder cancer cells; assay: MTT cell viability assay, RT-112; details: Homo sapiens, RT-112, 24 h, read-out: IC50, Bladder carcinoma (RT-112)
Procedure, shortened: as §1

Row | SMILES | IC20 [1] [µM] | IC50 [2] [µM] | IC50 [3] [µM] | IC50 [4] [µM] | IC50 (HepG2 liver cancer cells) [µM] | IC50 [5] [µM] | IC50 [6] [µM] | IC50 [7] [µM] | IC50 ([1]; MDA-MB-231, 24 h, read-out: IC50, Breast adenocarcinoma (MDA-MB-231)) [µM]
1 | C=CCc1cc(OC)c(O)c(OC)c1 [compound 2, 4-Allyl-2,6-dimethoxyphenol] | 48 | > 50 | > 50 | > 50 | > 50 | > 50 | > 50 | > 50 | –
2 | C=CCc1ccc(OC)cc1 [compound 5, 4-allyl anisole] | 32 | > 50 | > 50 | > 50 | > 50 | > 50 | > 50 | > 50 | > 50
